This is a sample that favours compounds with a hit; in the whole collection about 12% have one here.
PKD1 inh: inhibitors of human PKD1 kinase | Q15139 | PKD1 kinase fluorescence polarization assay | inhibition, % (no concentration beside the values) | 200,000 tested, 0.056% active | AID 797
Wee1 stabilizer: human Wee1 degradation inhibition, primary screen. P30291. HeLa Luc-Wee1K328M stability, luciferase luminescence; 100% = proteasome inhibitor MG132 effect. reporter increase, % at 5 µM. AID 1321. 220,000 tested, 1.2% active;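 active = activation above the mean of all tested compounds plus 3 SD, set per screening run, cut at about 8.8% in these data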;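 note: cells exposed to compound for 20 h before luminescence read; 0% = DMSO alone and 100% = MG132 at 30 µM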
Lmaj promast: inhibitors of Leishmania major promastigote growth; 200,000 tested, 9% active; Leishmania major promastigotes, resazurin fluorescence viability; inhibition, % at 10 µM; AID 1063;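 note: promastigotes grown with compound for 44 hours at 28 °C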
Arbovirus anti: arbovirus infection inhibition | inhibition, % at 10 µM | 200,000 tested, 0.37% active | arbovirus infection cell-based antiviral screen; in the data active = inhibition above about 30%
CHOP inhibitor: blocks CHOP induction under ER stress | CHO-K1 CHOP-promoter luciferase, tunicamycin-induced, 15-18 h | inhibition, % at 10 µM | 220,000 tested, 3.8% active;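 active = compounds that reduced the stress-induced luciferase reporter signal by more than about 70% of percent inhibition, limit read from the data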;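 note: 0% = tunicamycin plus vehicle and 100% = wells without tunicamycin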
Rad51 HR inh: blocks human Rad51 in homologous recombination; Q06609; hRad51 DNA strand exchange, fluorescence dequenching; inhibition, % at 10 µM; 200,000 tested, 0.085% active; AID 1385;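 active = inhibition above 40% at the single screening dose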;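 note: 0% = DMSO control wells and 100% = blanks with heterologous ssDNA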
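material = hRad51 filaments on single-stranded DNA | reagent = Donor/quencher-labelled 47-bp dsDNA substrate | compound = 10 µM final, single point | schedule = strand-exchange reaction 15 min at room temperature | measured by = fluorescein emission 520 nm, excitation 485 nm | read-out basis = % inhibition versus plate control and blank means | benchmarks = plate controls and plate blanks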
* marks the source's active call; other numbers are inactive results; nt = not tested or not shown. Cut-off read from the data, not from the text of the source, unless noted: active = inhibition above about 50%; inactive = the rest.

SMILES	PKD1 inh	Wee1 stabilizer	Lmaj promast	Arbovirus anti	CHOP inhibitor	Rad51 HR inh
CC1(C)C2CC=C(CN3CCC(O)CC3)C1C2 (centres undefined)	-3.6	0.2	63.5*	-4.6	26.1	-6.1
C/C(=N\N1CCCCC1c1cccnc1)c1c(O)n(C2CCCCC2)c(=S)[nH]c1=O (centres undefined)	-11.1	-0.2	44.5	-2.9	30.5	-21.2
CSc1ccc(C(=O)C2CCCN(Cc3cc4ccccc4[nH]3)C2)cc1 (centres undefined)	-4.1	-0.1	87.7*	-28.8	70.2*	-5.9
CCNC(=S)N1CCn2cccc2C1c1cccnc1 (centres undefined)	4.6	0.0	70.4*	6.1	6.5	3.5
NCC(CP(=O)(O)O)c1ccc(Cl)cc1 (centres undefined)	nt	nt	nt	nt	-6.2	nt
O=[N+]([O-])[N-][n+]1cnn(Cc2ccc(Cl)cc2)c1	-4.4	-0.7	2.5	-6.2	5.4	-2.7
CN1C(=O)C(=Cc2ccccc2OCc2ccc(Cl)cc2)C(=O)N(C)C1=O	-4.0	1.4	37.4	-0.5	-37.4	-4.5
CCCCNC(=O)c1c(N)n(CCCOC)c2nc3ccccc3nc12	-4.3	6.1	19.3	-20.0	93.1*	0.0
C=CCN=C(SCC(=O)c1ccc(Cl)cc1)c1c(O)n(C)c(=O)n(C)c1=O	nt	-1.8	nt	nt	0.8	6.9
CCN1C[C@]2(COC)CC[C@H](OC)[C@@]34C5C[C@H]6C(=O)C5[C@](O)(C[C@H]6OC)[C@@](O)(C(OC)C23)[C@@H]14 (some centres undefined)	nt	nt	nt	nt	nt	7.8
CC[n+]1c(SC)ccc2cc(OC)ccc21	-9.8	5.6	17.2	-13.2	-13.3	-8.0
CCS(=O)(=O)NCc1nnc2n1-c1ccc(Cl)cc1C(c1ccccc1)=NC2	-4.4	0.9	48.0	2.4	31.2	1.4
Cc1cccc(N2C(=O)NC(=O)/C(=C\c3cccn3-c3ccc(Cl)cc3)C2=O)c1	0.9	1.0	46.7	1.6	35.4	-8.3
COCCCNC(=O)c1c(N)n(Cc2ccco2)c2nc3ccccc3nc12	nt	1.1	nt	nt	5.6	nt
CCCCCCOc1ccc(CN2CCN(CCO)CC2)cc1	-17.0	0.4	99.1*	-0.9	5.1	0.8
COCCOC(=O)C1=C(N)OC(C)=C(C(=O)OC)C12C(=O)Nc1ccccc12 (centres undefined)	-3.4	-2.6	-5.2	1.1	-12.1	-4.6
O=C1NC(=O)C(CCc2ccncc2)(Cc2ccc(OCc3ccccc3)cc2)C(=O)N1	nt	8.8*	nt	nt	-0.4	7.0
CCc1ccc(OCC(=O)N2CCN(Cc3ccc4c(c3)OCO4)CC2)cc1	-5.2	-2.8	83.3*	-16.2	8.6	2.6
Cc1nn(Cc2ccccc2)c(Cl)c1C(=O)NC1CCCc2ccccc21 (centres undefined)	-7.7	1.4	4.0	30.3*	28.9	-3.3
CCOC(=O)C(O)(c1ccc(NC(=O)c2ccc(Cl)c(Cl)c2)cc1)C(F)(F)F (centres undefined)	nt	0.4	nt	nt	2.6	-13.2
c1ccc(CNCCc2ccc3c(c2)OCO3)nc1	-8.3	-1.1	0.3	-8.3	5.8	-2.6
N=Cc1c(O)n(-c2ccc(C34CC5CC(CC(C5)C3)C4)cc2)c(=O)[nH]c1=O	-2.3	-1.0	-4.8	10.7	80.6*	-53.6
C#CCNc1ccncc1S(=O)(=O)NC(=O)NC(C)C	0.8	0.3	-4.0	2.3	3.8	-8.7
COc1cccc(C2CC3C(=O)C=CC2N3Cc2ccccc2)c1 (centres undefined)	-3.4	2.8	99.1*	-1.7	-37.2	-3.4
Cc1cc(C)cc(N2C(=O)NC(=O)/C(=C/c3cccn3-c3ccc(Cl)cc3)C2=O)c1	5.6	0.4	98.5*	-36.1	-88.0	nt
NC(Cc1ccccc1)c1nc(-c2ccccc2)no1 (centres undefined)	nt	3.1	nt	nt	15.7	2.6
O=c1[nH]c(=O)n(Cc2ccc(F)cc2)c(O)c1C=NCC1CCCO1 (centres undefined)	-1.5	8.9*	-3.9	5.3	23.3	1.0
NS(=O)(=O)c1ccc(N=Cc2c(O)n(C3CCCCC3)c(=O)n(C3CCCCC3)c2=O)cc1	-6.8	-1.0	65.3*	-38.8	112.0*	nt
COc1ccc(OC)c(N2C(=O)NC(=O)/C(=C/c3ccc([N+](=O)[O-])s3)C2=O)c1	0.9	-0.8	96.8*	-0.6	-69.9	9.9

High-throughput results (PubChem)
